# This is a sample that favours compounds with a hit; in the whole collection about 3.7% have one here.
# EP2 antag = inhibitors of human EP2 prostaglandin E2 receptor. P43116. C6 glioma cells expressing human EP2, cAMP TR-FRET; cells stimulated with saturating PGE2. inhibition, % at 25 µM. hit rate 0.52% among 260,000. AID 1422;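 active = percent inhibition above 40 after rounding to a whole number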;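 also: rat C6 glioma host cells with rolipram phosphodiesterase inhibitor present; the protocol text gives 20 µM as final concentration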
# GPR7 antagonist = human neuropeptides B/W receptor 1 antagonism. GPR7-expressing cells, fluorescence antagonist assay. P48145. inhibition, % at 4.4 µM. AID 1861. hit rate 1.1% among 290,000; in the data active = inhibition above about 16%, passing the limit was not always enough;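 also: cells stimulated with the agonist NPW; 0% = agonist with vehicle and 100% = vehicle without agonist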
# EP2 modulator = modulates human prostaglandin E2 receptor EP2 signaling; P43116; EP2-expressing cells, cAMP HTRF FRET, PGE2 co-stimulation; induction, % at 25 µM; hit rate 0.83% among 260,000;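 active = compounds whose cAMP rise, as percent of the full-agonist control response, exceeds 60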;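 also: rat C6 glioma line stably carrying human EP2 under a CMV promoter; the protocol text gives 20 µM as final concentration; 100% = response of wells given 1 µM PGE2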
# OX1R antag-1 = antagonists of human orexin 1 receptor. inhibition, % at 5 µM. CHO/OX1R cells, Fluo-8 calcium fluorescence, orexin A. hit rate 0.43% among 330,000. O43613;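 active = inhibition above its plate's threshold, mean inhibition of all tested compounds on the plate plus 3 SD, cut at about 37% in these data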;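 also: 0% = orexin A challenge wells and 100% = SB-334867-A antagonist wells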
# Target sequence (O43613 whole entry, looked up): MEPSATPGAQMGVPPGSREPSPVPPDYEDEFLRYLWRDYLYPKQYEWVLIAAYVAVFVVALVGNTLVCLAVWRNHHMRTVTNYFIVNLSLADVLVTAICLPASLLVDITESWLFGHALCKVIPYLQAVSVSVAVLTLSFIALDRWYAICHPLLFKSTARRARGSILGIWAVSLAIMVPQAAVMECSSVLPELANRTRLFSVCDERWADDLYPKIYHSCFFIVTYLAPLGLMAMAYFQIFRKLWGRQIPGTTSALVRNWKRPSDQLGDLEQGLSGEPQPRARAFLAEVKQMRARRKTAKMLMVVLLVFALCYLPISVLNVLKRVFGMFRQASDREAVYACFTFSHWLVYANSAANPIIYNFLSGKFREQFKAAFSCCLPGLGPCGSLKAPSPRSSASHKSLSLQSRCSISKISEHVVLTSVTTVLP
# OX1R antag-2 = antagonists of human orexin 1 receptor (OX1R); hit rate 1.8% among 330,000; inhibition, % at 6.6 µM; OX1R-expressing cells, FRET antagonist read-out; in the data active = inhibition mostly above about 38%, no sharp cut-off; inactive = mostly below about 40%;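 also: 0% = agonist challenge alone and 100% = reference antagonist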
# CHO parental Ca = signal in parental CHO cells, OX1R antagonist counter-screen; inhibition, % at 5.6 µM; hit rate 0.63% among 330,000; AID 463079; parental CHO-K1, ATP-induced calcium, Fluo-8 fluorescence;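 active = inhibition above that plate's mean sample inhibition plus 3 SD, cut at about 26% in these data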;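 also: 0% = ATP-challenged DMSO wells and 100% = DMSO wells without ATP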
#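 Assay system – parental CHO cells · Reagent – ATP stimulus · Detection – intracellular calcium via Fluo-8 no-wash fluorescent dye · Evaluation – percent inhibition of ATP-evoked calcium rise, normalized to controls · Controls – ATP wells versus no-ATP DMSO wells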
# OX1R Fluo8 conf = OX1R (human) antagonism, confirmed; shares compounds with OX1R antag-1; CHO/OX1R cells, orexin A calcium Fluo-8 fluorescence; inhibition, % at 5 µM; hit rate 38% among 1,100; AID 492963; in the data active = inhibition above about 29%;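 also: 0% = agonist challenge alone and 100% = reference antagonist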
# CHO Ca counter = counter-screen: parental CHO calcium response change, triplicate; shares compounds with OX1R antag-1; parental CHO-K1, ATP-induced calcium, Fluo-8 fluorescence; inhibition, % at 5.6 µM; hit rate 9.3% among 1,100;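 active = inhibition above a per-plate limit, the mean inhibition of that plate's test compounds plus 3 SD, cut at about 25% in these data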;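 also: 0% = ATP challenge with DMSO and 100% = DMSO without ATP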
# OX1R HTRF confirm = confirmation of human orexin 1 receptor antagonists, HTRF format. shares compounds with OX1R antag-2. OX1R-expressing cells, HTRF antagonist assay. inhibition, % at 6.6 µM. hit rate 49% among 1,800; in the data active = inhibition above about 55%;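 also: CHO cells expressing OX1R stimulated with orexin A at about EC80; 0% = agonist challenge alone and 100% = reference antagonist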
# CHO-K1 HTRF = counter-screen for OX1R antagonists: effect in parental CHO-K1 cells; shares compounds with OX1R antag-2; HTRF counterscreen; inhibition, % at 6.6 µM; hit rate 48% among 1,800; AID 493232; in the data active = inhibition above about 17%;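 also: 0% = agonist challenge with vehicle and 100% = vehicle alone without agonist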
# Active calls of the source: *; . = no result given.
SMILES,EP2 antag,GPR7 antagonist,EP2 modulator,OX1R antag-1,OX1R antag-2,CHO parental Ca,OX1R Fluo8 conf,CHO Ca counter,OX1R HTRF confirm,CHO-K1 HTRF
COc1ccc(-c2[nH]ncc2N=Nc2ccccc2)cc1,5,-14,62*,28,98*,5,25,2,45,13
Cc1ccc(C2=NNC(c3cccc(F)c3)S2)cc1 (stereo unspecified),9,8,-4,-22,6,4,.,.,.,.
CN(CCC#N)C(=O)COC(=O)c1ccc2[nH]c3c(c2c1)CCCC3,4,-20,-39,-16,52,-7,.,.,.,.
CCn1c(N)c(C(=O)Nc2ccccc2C(=O)OC)sc1=S,11,-11,-12,43,83*,-10,42*,-13,86*,7
N#Cc1ccccc1NC(=O)CSC1=Nc2ccccc2C2CC=NN12 (stereo unspecified),3,0,-33,40,85*,-3,22,-9,48,0
C/C(CC(=O)Nc1ccc2c(c1)OCCO2)=N\NC(=O)c1ccccc1Cl,.,-1,.,-28,5,-10,.,.,.,.
C=CCNC(=S)N/N=C(\C)c1ccc(-n2ccnc2)cc1,2,-3,-27,0,13,0,.,.,.,.
COc1ccc(CN(C(=O)CN2C(=O)C(C)Oc3ccccc32)C2CCCC2)c(OC)c1 (stereo unspecified),1,-6,47,59*,84*,-29,24,-13,77*,4
Fc1cccc(-c2cc3nc(-c4ccccc4)cc(N4CCC5(CC4)OCCO5)n3n2)c1,14,-18,2,46*,72*,-18,52*,-20,40,-11
CCN(CC)S(=O)(=O)c1ccc2oc(C(=O)NCc3ccc(F)cc3)c(C)c2c1,10,-3,2,25,13,20,0,-5,.,.
COc1ccc(/C=c2\s/c(=C/C(=O)c3ccc(C)cc3)[nH]c2=O)c(OC)c1,5,2,-11,47*,79*,9,28,2,93*,10
Cc1cccc(NC(=O)[C@@H]2CCCN2S(=O)(=O)c2ccc(Cl)cc2)c1,.,.,.,74*,91*,-22,55*,-27,89*,4
CCn1c2ccccc2c2cc(NC(=O)c3cccc(OC)c3)ccc21,9,-7,-14,97*,104*,-8,97*,-12,103*,14
O=C(Cn1nc(CNc2ccc(Cl)cc2)[n+]2c1CCCCC2)c1ccccc1,5,1,11,-8,8,-5,.,.,.,.
CN1CCCC(OC(=O)c2cc(F)c(F)c(F)c2F)C1 (stereo unspecified),.,-10,.,-29,0,-10,.,.,.,.
c1coc(CNc2nc3nonc3nc2NCc2ccco2)c1,8,-9,2,35,73*,25,-3,-7,28,-15
Cc1cccc2sc(NC(=O)CCNS(=O)(=O)c3cccs3)nc12,7,2,-25,31,39,20,17,4,.,.
C/C(=N\OCc1nc2ccccc2c(=O)n1/N=C/c1cc([N+](=O)[O-])ccc1O)c1ccccc1,13,-15,-6,-13,55,27,.,.,.,.
O=C(CNC(=O)c1ccc(Oc2ccccc2)cc1)OCc1ccc(Br)cc1,5,-6,38,34,8,17,8,3,.,.
CCN(CC)P(=O)(Nc1cccc(C(F)(F)F)c1)c1ccc(N(C)C)cc1NC(=O)c1ccco1 (stereo unspecified),6,-7,37,87*,82*,-13,64*,-9,86*,-16
NC(=O)C1CN(C(=O)c2cccc(S(=O)(=O)N3CCc4ccccc43)c2)c2ccccc2O1 (stereo unspecified),.,.,.,52*,69*,-12,37*,-16,67*,-3
CC(C(=O)Nc1ccccc1)c1ccc(-c2ccccc2)c(F)c1 (stereo unspecified),10,-10,-55,40*,31,13,13,23,.,.
CCC(=O)NC(c1ccc(Cl)cc1Cl)c1ccc2cccnc2c1O (stereo unspecified),6,-11,-40,-16,8,-13,.,.,.,.
COc1ccc(NS(=O)(=O)c2ccc(NC(=S)NC(=O)C(C)C)cc2)cc1,20,20,-79,31,31,18,32*,13,.,.
COc1ccc(S(=O)(=O)n2nc(OC(=O)c3c(-c4ccccc4Cl)noc3C)cc2N)cc1,7,15,-1,36,41,4,-8,-13,.,.
SMILES,EP2 antag,GPR7 antagonist,EP2 modulator,OX1R antag-1,OX1R antag-2,CHO parental Ca,OX1R Fluo8 conf,CHO Ca counter,OX1R HTRF confirm,CHO-K1 HTRF
C=CCn1c(NCCc2ccccc2)nc2c1c(=O)n(C)c(=O)n2C,-3,-2,1,31,16,12,10,13,.,.
COC(CNC(=O)C(=O)NCC1OCCN1S(=O)(=O)c1ccccc1)OC (stereo unspecified),.,-19,.,-5,15,-11,.,.,.,.
COc1ccc(CNC(=O)CN2C(=O)C(C)Oc3ccccc32)cc1 (stereo unspecified),7,.,-23,.,.,.,.,.,.,.
O=C(COC(=O)c1cc(-c2ccccc2)nc2ccccc12)Nc1ccc2c(c1)OCO2,8,10,-9,-4,14,-5,.,.,.,.
Cc1nn(-c2ccccc2)c2nc(N)c(C#N)c(-c3ccc(O)c(O)c3)c12,.,-4,.,36,9,3,34*,6,.,.
CCOC(=O)c1cnc(SCc2nc(N)nc(Nc3ccccc3)n2)nc1N,12,-13,-32,38,73*,-27,35*,-24,48,6
COc1cc(NC(=S)NCc2ccco2)cc(OC)c1OC,3,-7,20,77*,13,-9,-5,-8,.,.
CCN(CC)c1ccc(C(=O)N/N=C/c2ccc(OC)cc2OC)cc1,12,0,-71,41*,77,-31,34*,-11,.,.
CN(Cc1ccccc1)C(=O)Cn1c(=O)oc2cc(S(=O)(=O)NCc3ccccc3)ccc21,15,2,-21,25,48*,7,47*,7,88*,-10
Nc1nncn1C(=O)c1cc(Br)ccc1Cl,5,-11,20,-5,16,4,.,.,.,.
O=S(=O)(Nc1ccc(S(=O)(=O)Nc2ccccc2)cc1)c1ccccc1,9,15,7,36,5,11,8,-1,.,.
O=C(Nc1ccc(OC(F)(F)F)cc1)N1CCN(c2ccnc3cc(Cl)ccc23)CC1,14,-7,-44,24,16,-2,19,35*,.,.
O=S(=O)(c1ccc2c(c1)C(O)c1ccccc1CC2)C(F)(F)F (stereo unspecified),.,.,.,52*,34*,13,20,17,34,1

# High-throughput results: PubChem, several laboratories
